Results on 13 molecules are retold here after ChEMBL document CHEMBL1137943, “Synthesis and antibacterial activity of O-substituted nocathiacin I derivatives” (Bioorg Med Chem Lett, 2004).

≈ marks a conversion by molar mass, not a printed value. A value given as a limit tells only on which side of the number the result lay.

For orientation: solubility (thermodynamic) means the concentration in solution at equilibrium with solid. Usually MIC stands for the lowest concentration that inhibits growth of the organism. The low end stands for a more susceptible organism, the high end for a less susceptible organism.

Data set [1] is described as follows: Equilibrium water solubility was determined with amorphous powders at pH 3. The format is ADME.
Another data set has as its system Streptococcus pneumoniae. Briefly: Minimum concentration required to inhibit visible growth of penicillin-resistant Streptococcus pneumoniae A28272. The format is functional. The method, boiled down:
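Serial microbroth dilution in 50% Mueller–Hinton/50% Todd–Hewitt medium; final inoculum about 5 × 10^5 CFU/well; incubated at 35 °C for 18 h in ambient air. MIC is the lowest drug concentration preventing visible growth.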

Another data set deals with Staphylococcus aureus. Briefly: Minimum concentration required to inhibit visible growth of methicillin-sensitive Staphylococcus aureus A15090. Type of data set: functional. The method, boiled down: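 Serial microbroth dilution in Mueller–Hinton medium; final inoculum about 5 × 10^5 CFU/well; incubated at 35 °C for 18 h in ambient air. MIC is the lowest drug concentration preventing visible bacterial growth.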

In a further data set the test system is Enterococcus faecalis. Briefly: Minimum concentration required to inhibit visible growth of Enterococcus faecalis A20688.
A short description of data set [2]: Equilibrium water solubility was determined with amorphous powders at pH 3.5. The format is ADME.
The subject of data set [3] is Mus musculus. The data set is described as follows: Dose (sc) required against Staphylococcus aureus infected mice. The format is functional. Particulars: read-out: PD50. Summed up:
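Adult female ICR mice infected ip with 5–6 × 10^6 CFU of S. aureus A15090 in 7% hog gastric mucin. Drug in 10% DMSO/5% Tween 80/85% water given sc twice, at 1 and 4 h post-infection. Survival followed for 8 days; 10 mice per group, at least three doses. PD50 (mg/kg) by Spearman–Karber estimator.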

Data set [4] relates to Mus musculus. Briefly: Dose (iv) required against Staphylococcus aureus infected mice. Type of data set: functional. Particulars: read-out: PD50.
Data set [5] in a line: Equilibrium water solubility was determined with amorphous powders at pH 8.5. Type of data set: ADME.
Data set [6] in a line: Equilibrium water solubility was determined with amorphous powders at pH 7.1. Type of data set: ADME.
A short description of data set [7]: Equilibrium water solubility was determined with amorphous powders at pH 8.4. Type of data set: ADME.
A short description of data set [8]: Equilibrium water solubility was determined with amorphous powders at pH 4. The format is ADME.
Data set [9] can be described thus: Equilibrium water solubility was determined with amorphous powders at pH 6.9. Type of data set: ADME.
A short description of data set [10]: Equilibrium water solubility was determined with amorphous powders at pH 8.2. The format is ADME.

Regarding `C=C(NC(=O)c1csc(-c2nc3c(cc2O)-c2nc(cs2)C(=O)NC(C(C)O)C(=O)N/C(=C(\C)OC)c2nc(cs2)C(=O)NC2c4nc(cs4)C(=O)NC(COC(=O)c4c5c6c(cccc6n4OC(=O)NCCCN4CCN(C)CC4)COC(=O)C(OC4CC(C)(O)C(N(C)C)C(C)O4)C2OC5)c2nc-3cs2)n1)C(N)=O` (stereo not drawn), the solubility (thermodynamic) in [1] was > 2300 µg/mL. In addition, the values for the minimal inhibitory concentration (MIC) against Streptococcus pneumoniae, in the data set on Staphylococcus aureus and in the data set with Enterococcus faecalis were 0.0005 µg/mL (≈ 0.000308 µM), 0.003 µg/mL (≈ 0.00185 µM) and 0.003 µg/mL (≈ 0.00185 µM), respectively.
On to `C=C(NC(=O)c1csc(-c2nc3c(cc2O)-c2nc(cs2)C(=O)NC(C(C)O)C(=O)N/C(=C(\C)OC)c2nc(cs2)C(=O)NC2c4nc(cs4)C(=O)NC(COC(=O)c4c5c6c(cccc6n4OC(=O)NCCOCCOCCOCCOCCOCCO)COC(=O)C(OC4CC(C)(O)C(N(C)C)C(C)O4)C2OC5)c2nc-3cs2)n1)C(N)=O` (stereo not drawn), for which the thermodynamic solubility in [2] is > 2100 µg/mL. Further, the minimum inhibitory concentration (MIC) against Streptococcus pneumoniae stood at 0.003 µg/mL (≈ 0.00172 µM); with Staphylococcus aureus, 0.06 µg/mL (≈ 0.0344 µM); against Enterococcus faecalis it was 0.06 µg/mL (≈ 0.0344 µM). The ED50 in the data set with Mus musculus [3] is 0.78 mg/kg.
Take `C=C(NC(=O)c1csc(-c2nc3c(cc2O)-c2nc(cs2)C(=O)NC(C(C)O)C(=O)N/C(=C(\C)OC)c2nc(cs2)C(=O)NC2c4nc(cs4)C(=O)NC(COC(=O)c4c5c6c(cccc6n4OC(=O)NCCCC)COC(=O)C(OC4CC(C)(O)C(N(C)C)C(C)O4)C2OC5)c2nc-3cs2)n1)C(N)=O` (stereo not drawn): the MIC against Streptococcus pneumoniae turned out to be 0.007 µg/mL (≈ 0.00456 µM); against Staphylococcus aureus, 0.001 µg/mL (≈ 0.000651 µM); in the data set with Enterococcus faecalis, 0.03 µg/mL (≈ 0.0195 µM).
Regarding `C=C(NC(=O)c1csc(-c2nc3c(cc2OP([O-])OC)-c2nc(cs2)C(=O)NC(C(C)O)C(=O)N/C(=C(\C)OC)c2nc(cs2)C(=O)NC2c4nc(cs4)C(=O)NC(COC(=O)c4c5c6c(cccc6n4OP([O-])OC)COC(=O)C(OC4CC(C)(O)C(N(C)C)C(C)O4)C2OC5)c2nc-3cs2)n1)C(N)=O.[Na+].[Na+]` (stereo not drawn), the ED50 in the data set with Mus musculus [4] was 5.9 mg/kg. The minimum inhibitory concentration (MIC) against Streptococcus pneumoniae was determined as 0.003 µg/mL; against Staphylococcus aureus, 0.25 µg/mL; in the data set with Enterococcus faecalis it was 0.25 µg/mL. Further, the solubility (thermodynamic) in data set [5] was > 10000 µg/mL.
Consider `C=C(NC(=O)c1csc(-c2nc3c(cc2O)-c2nc(cs2)C(=O)NC(C(C)O)C(=O)N/C(=C(\C)OC)c2nc(cs2)C(=O)NC2c4nc(cs4)C(=O)NC(COC(=O)c4c5c6c(cccc6n4OC(=O)N(C)CCO)COC(=O)C(OC4CC(C)(O)C(N(C)C)C(C)O4)C2OC5)c2nc-3cs2)n1)C(N)=O` (stereo not drawn), for which the minimum inhibitory concentration (MIC) turned out to be 0.0005 µg/mL (≈ 0.000325 µM) against Streptococcus pneumoniae, 0.03 µg/mL (≈ 0.0195 µM) in the data set with Staphylococcus aureus and 0.03 µg/mL (≈ 0.0195 µM) against Enterococcus faecalis. For the same molecule, in [6], the solubility (thermodynamic) came out at 3 µg/mL (≈ 1.95 µM).
With `C=C(NC(=O)c1csc(-c2nc3c(cc2OP([O-])OC)-c2nc(cs2)C(=O)NC(C(C)O)C(=O)N/C(=C(\C)OC)c2nc(cs2)C(=O)NC2c4nc(cs4)C(=O)NC(COC(=O)c4c5c6c(cccc6n4O)COC(=O)C(OC4CC(C)(O)C(N(C)C)C(C)O4)C2OC5)c2nc-3cs2)n1)C(N)=O.[Na+]` (stereo not drawn), the ED50 in the data set on Mus musculus [4] was 0.26 mg/kg. Besides, the thermodynamic solubility in data set [7] was > 2200 µg/mL. The MIC against Streptococcus pneumoniae stood at 0.06 µg/mL; in the data set with Staphylococcus aureus, 0.125 µg/mL; with Enterococcus faecalis, 0.25 µg/mL.
For `C=C(NC(=O)c1csc(-c2nc3c(cc2OP(=O)(O)OCCCl)-c2nc(cs2)C(=O)NC(C(C)O)C(=O)N/C(=C(\C)OC)c2nc(cs2)C(=O)NC2c4nc(cs4)C(=O)NC(COC(=O)c4c5c6c(cccc6n4O)COC(=O)C(OC4CC(C)(O)C(N(C)C)C(C)O4)C2OC5)c2nc-3cs2)n1)C(N)=O` (stereo not drawn), the minimal inhibitory concentration (MIC) in the data set with Streptococcus pneumoniae worked out at 0.03 µg/mL (≈ 0.019 µM); against Staphylococcus aureus it was 1 µg/mL (≈ 0.633 µM); against Enterococcus faecalis it was 1 µg/mL (≈ 0.633 µM).
Take `C=C(NC(=O)c1csc(-c2nc3c(cc2O)-c2nc(cs2)C(=O)N[C@@H]([C@@H](C)O)C(=O)N/C(=C(\C)OC)c2nc(cs2)C(=O)N[C@@H]2c4nc(cs4)C(=O)N[C@@H](COC(=O)c4c5c6c(cccc6n4O)COC(=O)[C@@H](O[C@H]4C[C@](C)(O)[C@H](N(C)C)[C@H](C)O4)[C@H]2OC5)c2nc-3cs2)n1)C(N)=O` [MJ347-81F4 A]: the thermodynamic solubility in [8] worked out at 340 µg/mL (≈ 237 µM). In addition, the ED50 with Mus musculus [4] worked out at 0.2 mg/kg. Further, the figures for the MIC with Streptococcus pneumoniae, in the data set with Staphylococcus aureus and against Enterococcus faecalis were 0.002 µg/mL (≈ 0.00139 µM), 0.007 µg/mL (≈ 0.00487 µM) and 0.03 µg/mL (≈ 0.0209 µM), respectively.
For `C=C(NC(=O)c1csc(-c2nc3c(cc2OP(=O)(O)OCCCl)-c2nc(cs2)C(=O)NC(C(C)O)C(=O)N/C(=C(\C)OC)c2nc(cs2)C(=O)NC2c4nc(cs4)C(=O)NC(COC(=O)c4c5c6c(cccc6n4OP(=O)(O)OCCCl)COC(=O)C(OC4CC(C)(O)C(N(C)C)C(C)O4)C2OC5)c2nc-3cs2)n1)C(N)=O` (stereo not drawn), the MIC came out at 0.5 µg/mL (≈ 0.29 µM) in the data set on Streptococcus pneumoniae, 4 µg/mL (≈ 2.32 µM) with Staphylococcus aureus and 4 µg/mL (≈ 2.32 µM) with Enterococcus faecalis.
Take `C=C(NC(=O)c1csc(-c2nc3c(cc2O)-c2nc(cs2)C(=O)NC(C(C)O)C(=O)N/C(=C(\C)OC)c2nc(cs2)C(=O)NC2c4nc(cs4)C(=O)NC(COC(=O)c4c5c6c(cccc6n4OC(=O)NC)COC(=O)C(OC4CC(C)(O)C(N(C)C)C(C)O4)C2OC5)c2nc-3cs2)n1)C(N)=O` (stereo not drawn): the minimal inhibitory concentration (MIC) against Streptococcus pneumoniae came to 0.001 µg/mL (≈ 0.000669 µM); with Staphylococcus aureus, 0.125 µg/mL (≈ 0.0836 µM); against Enterococcus faecalis it was 0.06 µg/mL (≈ 0.0401 µM).
`C=C(NC(=O)c1csc(-c2nc3c(cc2O)-c2nc(cs2)C(=O)NC(C(C)O)C(=O)N/C(=C(\C)OC)c2nc(cs2)C(=O)NC2c4nc(cs4)C(=O)NC(COC(=O)c4c5c6c(cccc6n4OP(=O)(O)OCCCl)COC(=O)C(OC4CC(C)(O)C(N(C)C)C(C)O4)C2OC5)c2nc-3cs2)n1)C(N)=O` (stereo not drawn): the solubility (thermodynamic) in data set [9] was found to be 530 µg/mL (≈ 335 µM). Further, the results for the minimal inhibitory concentration (MIC) with Streptococcus pneumoniae, with Staphylococcus aureus and against Enterococcus faecalis were 0.03 µg/mL (≈ 0.019 µM), 0.25 µg/mL (≈ 0.158 µM) and 0.5 µg/mL (≈ 0.316 µM), respectively. For the same molecule, the ED50 with Mus musculus [3] is > 10 mg/kg.
In the case of `C=C(NC(=O)c1csc(-c2nc3c(cc2O)-c2nc(cs2)C(=O)NC(C(C)O)C(=O)N/C(=C(\C)OC)c2nc(cs2)C(=O)NC2c4nc(cs4)C(=O)NC(COC(=O)c4c5c6c(cccc6n4OC(=O)NCCOCCOCCOCCOC)COC(=O)C(OC4CC(C)(O)C(N(C)C)C(C)O4)C2OC5)c2nc-3cs2)n1)C(N)=O` (stereo not drawn), the values for the MIC against Streptococcus pneumoniae, in the data set on Staphylococcus aureus and in the data set on Enterococcus faecalis were 0.015 µg/mL (≈ 0.00898 µM), 0.125 µg/mL (≈ 0.0748 µM) and 0.125 µg/mL (≈ 0.0748 µM), respectively.
Molecule `C=C(NC(=O)c1csc(-c2nc3c(cc2O)-c2nc(cs2)C(=O)NC(C(C)O)C(=O)N/C(=C(\C)OC)c2nc(cs2)C(=O)NC2c4nc(cs4)C(=O)NC(COC(=O)c4c5c6c(cccc6n4OP([O-])OC)COC(=O)C(OC4CC(C)(O)C(N(C)C)C(C)O4)C2OC5)c2nc-3cs2)n1)C(N)=O.[Na+]` (stereo not drawn) showed a thermodynamic solubility in data set [10] of 5600 µg/mL. Moreover, the ED50 with Mus musculus [4] was determined as 1.6 mg/kg. Moreover, the MIC against Streptococcus pneumoniae came to 0.007 µg/mL; with Staphylococcus aureus, 0.125 µg/mL; with Enterococcus faecalis, 0.25 µg/mL.
